About 50 (0.08%) of roughly 62,000 compounds were called active.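 Rule for the calls: active = inhibition above 30% in each of the two pooled mixtures holding the compound, so the lower value exceeds 30%; inactive = the rest.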 The sample as a whole holds a higher share of actives than the screen did.
Assay: alternative complement pathway inhibitors, primary screen, biochemical, ELISA, human serum, orthogonally pooled compounds (AID 1235);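 note: 0% = serum in Mg-EGTA without compound and 100% = EDTA serum blank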
Settings: LPS-coated ELISA, C3 deposition, tested in compound mixtures, at 5 µM, stronger effect = higher value
Method in brief: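 Test system – human serum alternative complement pathway, C3 deposition on LPS-coated wells · Buffer or medium – diluted human serum in Mg2+-EGTA GVB++ · Compound dosing – 5 µM each compound, pools of ten, 50 µM per pool · Schedule – 1 h serum-compound exposure at 37 °C · Measured by – Anti-C3 ELISA, OD 450 nm · Read-out basis – percent inhibition of C3 deposition onto LPS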

Row | Compound | inhibition
1 | CC(C(=O)O)N1C(=O)c2cccc3cccc1c23 (stereo not drawn) | -0.13% (inactive)
2 | CCN(CC)S(=O)(=O)c1ccc2nc(CSc3nnnn3-c3ccc(O)cc3)[nH]c2c1 | -3.47% (inactive)
3 | Cc1cccc(N=C2NC(=O)CS2)c1C | 4.01% (inactive)
4 | CCOCCCNC(=O)Cc1cc(=O)[nH]c(=O)[nH]1 | 26.3% (inactive)
5 | Cc1nc2nc(CSc3nc4ccccc4s3)cc(=O)n2[nH]1 | 8.57% (inactive)
6 | CN1C(C)(C)CC(NC(=O)CCC(=O)NC2CC(C)(C)N(C)C(C)(C)C2)CC1(C)C | 9.95% (inactive)
7 | Cc1cc(=O)n2nc(N3CCCC3C(=O)NCCCN3CC(C)CC(C)C3)sc2n1 (stereo not drawn) | 20.4% (inactive)
8 | CS(=O)(=O)N(CC(=O)NCc1ccco1)c1ccc2c(c1)OCO2 | -0.135% (inactive)
9 | COC(=O)Cc1c(C)c2ccc(OCC(=O)NCc3ccc4c(c3)OCO4)cc2oc1=O | 4.91% (inactive)
10 | COCCNC(=O)c1snc2ccc(Cl)cc12 | -12.7% (inactive)
11 | CCOC(=O)c1cc2sccc2n1Cc1ccc(C#N)cc1 | 8.71% (inactive)
12 | CCOC(=O)c1ccc(N2C(=O)CC(N3CCC(C(=O)OCC)CC3)C2=O)cc1 (stereo not drawn) | -0.58% (inactive)
13 | O=C(c1ccc(O)cc1)c1ccc(C(=O)O)c(C(=O)O)c1 | -8.85% (inactive)
14 | Cc1csc(NC(=O)C2CCCN2C(=O)OCC(C)C)n1 (stereo not drawn) | -7.74% (inactive)
15 | COC(=O)c1ccccc1NC(=O)CSc1ccccn1 | -0.725% (inactive)
16 | COc1ccc(-c2nnn(CC(=O)N(CCO)C(C(=O)NC3CCCC3)c3ccc(F)cc3)n2)cc1 (stereo not drawn) | 3.14% (inactive)
17 | Cn1c(SCc2c(F)cccc2Cl)nnc1-c1cnccn1 | -5.66% (inactive)
18 | O=C(N1CCOCC1)N(Cc1ccccc1)c1ccccn1 | -5.66% (inactive)
19 | CCOC(=O)c1cccc(NC(=O)CCc2c(C)nc3ncnn3c2C)c1 | 1.8% (inactive)
20 | CCC1SC2=NCCN2C1(O)c1ccc(Cl)cc1 (stereo not drawn) | -4.64% (inactive)
21 | CCOc1ccc(OCC)c(NC(=O)C2CCN(S(=O)(=O)c3c(C)noc3C)CC2)c1 | 4.52% (inactive)
22 | O=C(Nc1ccc(S(=O)(=O)N2CCCCC2)cc1)c1cnccn1 | 13.5% (inactive)
23 | COc1ccc(OC)c(NC(=O)CC(Cc2ccccc2OC)C(=O)O)c1 (stereo not drawn) | 6.63% (inactive)
24 | CCN(CC)c1ccc(C(=O)OCC(=O)c2ccco2)cc1 | -18.9% (inactive)
25 | COc1cccc(Oc2ccc(N)cc2)c1 | 5.52% (inactive)
26 | C=C(C)Cn1c(N2CCN(CC)CC2)nc2c1c(=O)[nH]c(=O)n2C | -2.46% (inactive)

Row | Compound | inhibition
27 | Cc1cccc(N(CC(O)CN(C)C)S(=O)(=O)c2ccccc2)c1 (stereo not drawn) | -22.7% (inactive)
28 | COc1cc(OC)cc(C(=O)NCCSCc2ccco2)c1 | 4.01% (inactive)
29 | COC(=O)C1=C(C)NC2=C(C(=O)c3ccccc32)C1c1ccc(-c2ccc(C(=O)O)cc2)o1 (stereo not drawn) | 7.73% (inactive)
30 | O=C1CC2(CCCCC2)Oc2ccc(OCC(=O)N3CCOCC3)cc21 | 9.94% (inactive)
31 | CCOC(=O)c1sc(=S)n(-c2cccc(OC)c2)c1N | 5.37% (inactive)
32 | CN(C)CC(O)COc1ccc(C(C)(C)c2ccc(OCC(O)CN(C)C)cc2)cc1 (stereo not drawn) | 0.48% (inactive)
33 | CNC(=O)C1CC(=O)N(Cc2ccc3c(c2)OCO3)C(=Nc2ccc(F)cc2)S1 (stereo not drawn) | 13% (inactive)
34 | Cc1ccc(-c2csc3nnc(SCC(=O)NCc4ccco4)n23)cc1 | 2.88% (inactive)
35 | CCN1C(=O)/C(=C\N2CCN(c3cccc(Cl)c3)CC2)SC1=S | 11.5% (inactive)
36 | COc1ccc(S(=O)(=O)N(CCCN2CCCC2=O)Cc2cc3c(C)ccc(C)c3[nH]c2=O)cc1 | 5.72% (inactive)
37 | CCn1c(SCC(=O)Nc2ccccc2F)nc2c(c1=O)SC(C)C2 (stereo not drawn) | -1.83% (inactive)
38 | CC1(C)SC2c3ccccc3C(=O)N2[C@@H]1C(=O)NCc1ccco1 (stereo partly drawn) | -5.49% (inactive)
39 | Cc1ccc2nc(S(=O)(=O)O)[nH]c2c1 | -4.08% (inactive)
40 | O=C(Cn1nc(C(F)(F)F)c2c1CCC2)NCc1ccc(F)cc1 | -10.2% (inactive)
41 | COCCCNC(=O)CSc1nc2ccc(N3CCOCC3)cc2c(=O)n1CCc1ccccc1 | 22.2% (inactive)
42 | COc1ccc(C2C(C(=O)N3CCN(c4ccc(OC)cc4)CC3)c3ccccc3C(=O)N2C)cc1 (stereo not drawn) | 8.23% (inactive)
43 | CC1(C)CC(=O)C=C(NCc2ccncc2)C1 | -1.25% (inactive)
44 | Cc1ccc(OS(=O)Nc2cccc3nccnc23)cc1 (stereo not drawn) | 10% (inactive)
45 | CCOC(=O)C1CCN(C(=O)CSc2cc(=O)n(C)c3ccccc23)CC1 | 7.27% (inactive)
46 | COC(=O)N1CN(C(=O)OC)CN(C(=O)OC)C1 | 4.11% (inactive)
47 | CCOc1cc2c(cc1OCC)C(C(=O)O)C(c1ccc(OC)c(O)c1)N(C)C2=O (stereo not drawn) | 16.6% (inactive)
48 | COc1ccc(-c2[nH]nc3c2C(c2ccncc2)C(C#N)=C(N)O3)cc1 (stereo not drawn) | 0.015% (inactive)
49 | CCCCCCn1c(CN2CCCC(C)C2)nc2c1c(=O)n(C)c(=O)n2C (stereo not drawn) | 8.35% (inactive)
50 | CCCN1CC=C2C(C#N)=C(N)C(C#N)(C#N)C(c3cc(OC)ccc3OC)C2C1 (stereo not drawn) | -5.21% (inactive)
51 | Cc1c(C(=O)N2CCCc3ccccc32)sc2nc(-c3ccccc3)cn12 | 16% (inactive)
52 | COc1ccccc1-c1nnc(SCC(=O)Nc2ccccc2)o1 | 4.25% (inactive)

Row | Compound | inhibition
53 | O=S(=O)(c1ccc(Sc2nnc3ccccn23)nc1)N1CCOCC1 | -7.45% (inactive)
54 | S=C1SCN(CCN2CCOCC2)CN1Cc1ccccc1 | 16% (inactive)
55 | CCOC(=O)c1ccc(NC(=O)CSc2nnc(COc3ccccc3OC)n2C)cc1 | 7.25% (inactive)
56 | Cc1ccsc1C(C(=O)NC1CCCCC1)N(C(=O)Cc1cccs1)C1CC1 (stereo not drawn) | -3.39% (inactive)
57 | COc1cccc(NC(=O)c2ccccc2SC)c1 | 12.3% (inactive)
58 | O=C1C2(c3ccccc3)CN(CCCO)CC1(c1ccccc1)CN(CCCO)C2 | 0.125% (inactive)
59 | CSc1nnc2c(n1)OC(c1cn(C)c3ccccc13)N(C(C)=O)c1ccccc1-2 (stereo not drawn) | 12.4% (inactive)
60 | Cc1ccc(Oc2ccc(N)cc2)cc1 | -0.695% (inactive)
61 | COC(=O)c1ccc(CN(c2ccccc2OC)S(=O)(=O)c2cccs2)o1 | -0.725% (inactive)
62 | c1ccc(-n2ncc3c2ncn2c(C4CCCCC4)nnc32)cc1 | 14.3% (inactive)
63 | CCc1c(C)nc2ncnn2c1N1CCC(C(=O)NCc2ccc3c(c2)OCO3)CC1 | 20.2% (inactive)
64 | Cc1nc2ncnn2c(C)c1CCC(=O)N1CCN(C(=O)c2ccco2)CC1 | 1.46% (inactive)
65 | Cc1cccc(N2CCN(C(=O)c3cc4c(=O)[nH]c5ccccc5c4n3C)CC2)c1C | 8.97% (inactive)
66 | CC(C)(C)NC(=O)C(c1ccncc1)N(C(=O)CNC(=O)c1ccco1)c1ccc2c(c1)OCO2 (stereo not drawn) | 4.9% (inactive)
67 | CCOc1ccc(NC(=O)CC2NCCNC2=O)cc1 (stereo not drawn) | 2.46% (inactive)
68 | COC(=O)c1cc(Cl)c(NC(=O)c2ccco2)cc1OC | 13% (inactive)
69 | Cc1ccc(-c2nc(CS(=O)CC(=O)NC3CCCC3)c(C)o2)cc1 (stereo not drawn) | 10.5% (inactive)
70 | O=C(NCCc1ccccn1)c1ccc(COc2ccccc2)o1 | 13.5% (inactive)
71 | O=C(CN1CCN(c2nc(-c3ccccc3)cs2)CC1)NCc1ccc2c(c1)OCO2 | 13.6% (inactive)
72 | CCCNC(=O)Nc1ccccc1C(=O)Nc1ccc(OC)cc1 | 6.47% (inactive)
73 | O=C(c1cc(-c2ccc(O)cc2)on1)N1CCCc2ccccc21 | 9.64% (inactive)
74 | Cc1ccc(C)c(N2CCN(S(=O)(=O)c3ccc4c(c3)oc(=O)n4C)CC2)c1 | 3.29% (inactive)
75 | O=C1c2cccnc2C(=O)N1Cc1cccs1 | 14.6% (inactive)
76 | C=C(C)Cn1c(N2CCCC2)nc2c1c(=O)[nH]c(=O)n2C | 13.6% (inactive)
77 | CCOC(=O)N1CCN(CC(=O)c2ccc3c(c2)CCN3)CC1 | 22.3% (inactive)
78 | Cc1nn(Cc2ccc(Cl)c(Cl)c2)c(C)c1NC(=O)c1cc(C2CC2)on1 | 14.3% (inactive)

From PubChem BioAssay AID1235 (PCMD, 2008)
